Bioassay records deposited in PubChem by Sanford-Burnham Center for Chemical Genomics.
TRAIL sens C8: viability loss with TRAIL in NB7+C8 cells, primary screen, TRAIL sensitizer project, cell-based, ATPlite luminescence. inhibition (viability loss, TRAIL sensitization), % at 10 µM. hit rate 1% among 360,000. AID 624354, 2012;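 active means compounds causing at least 50% loss of cell viability in the single-dose screen, relative to plate controls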
FLuc stim CS: FLuc activators, initial screening, artefact control for FLuc-dependent activation tests, biochemical, ATPlite luminescence; ATPlite luciferase biochemical, 10 min; 0 = ATP-free wells, 1 = DMSO control; activation factor at 10 µM; 200,000 tested, under 10 active;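 active means luciferase activation factor, scaled between plate controls, of at least 2 with compound at 10 µM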
Target sequence (P08659 whole entry, looked up): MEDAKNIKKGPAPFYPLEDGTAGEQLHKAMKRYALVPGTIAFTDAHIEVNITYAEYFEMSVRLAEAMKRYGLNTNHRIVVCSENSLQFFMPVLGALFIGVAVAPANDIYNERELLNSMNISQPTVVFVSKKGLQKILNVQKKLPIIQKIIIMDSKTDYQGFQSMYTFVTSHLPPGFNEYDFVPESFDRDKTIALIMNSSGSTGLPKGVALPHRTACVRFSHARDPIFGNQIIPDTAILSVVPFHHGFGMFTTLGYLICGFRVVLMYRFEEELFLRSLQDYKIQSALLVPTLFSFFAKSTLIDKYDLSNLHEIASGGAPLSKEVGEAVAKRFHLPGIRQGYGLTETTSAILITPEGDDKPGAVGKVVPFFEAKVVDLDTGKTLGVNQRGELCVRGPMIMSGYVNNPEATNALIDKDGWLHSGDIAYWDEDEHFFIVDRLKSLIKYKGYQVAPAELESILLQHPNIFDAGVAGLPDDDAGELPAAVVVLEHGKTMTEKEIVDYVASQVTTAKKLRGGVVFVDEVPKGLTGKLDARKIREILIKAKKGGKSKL
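Material: Luciferase/luciferin reagent mix; Doses: test compounds dosed from 2 mM stocks in 100% DMSO; Schedule: 10 min incubation after luciferase reagent addition, room temperature; Measured by: luminescence from luciferase reaction; Read-out: luminescence gain marking luciferase activators.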
FLuc inh counter: firefly luciferase enzyme inhibitors, primary screen, artefact control for luciferase-based inhibitor screens, biochemical, luminescence, ATPLite. inhibition, % at 10 µM. AID 1006, 2008. hit rate 1.5% among 200,000. 10 min;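 active means inhibition above about 50% when tested at 10 µM, limit read from the data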
PPC-1+TRAIL kill: compounds killing PPC-1 cancer cells with TRAIL present, primary screen, TRAIL potentiator project, ATPLite luminescence, uHTS; PPC-1 cells + TRAIL, ATPLite viability luminescence; cell killing (% activity), % at 4 µM or 5 µM; hit rate 0.41% among 220,000; AID 1443, 2008;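 active means cell killing above 50% in the first pass at 4 µM, then a duplicate retest at 5 µM averaging 50% or more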
A number is an active result; - = inactive; . = not tested or not shown. Sampled rows, rich in hits. Any-hit rate of the full collection: about 1.6%.

SMILES	TRAIL sens C8	FLuc stim CS	FLuc inh counter	PPC-1+TRAIL kill
CC1(C)N=C(N)N=C(N)N1c1cccc(C(=O)O)c1	-	-	-	-
Cn1c2ccccc2c2ccc3c(c21)C(=O)C=CC3=O	-	.	.	.
COc1ccc(OCC(=O)Nc2nccs2)cc1	-	-	75	-
O=S1(=O)CC(c2ccccc2)=NN=C(c2ccccc2)C1	75	.	.	.
Fc1cccc(F)c1/C=C/c1ccc2ccccc2n1	58	-	82	-
CCC(=O)Nc1ccc(NC(=O)CSc2nnnn2C2CCCC2)cc1C	-	.	.	.
COC(=O)c1ccc(N/C=C\C(=O)c2ccc3c(c2)OCO3)cc1	-	-	-	-
C[C@H](CO)N1C[C@H](C)[C@@H](CN(C)C(=O)c2ccncc2)OCc2cnnn2CCCC1=O	-	.	.	.
Cc1cc(C(=O)CSc2cccc[n+]2[O-])c(C)n1-c1ccccc1	-	-	80.3	-
CC(=O)C1=C(O)C(=Cc2ccccc2)OC1=O	-	.	.	.
COc1ccc(NC(=O)/C(C#N)=C/c2ccc(-c3ccc(Cl)c(C(=O)O)c3)o2)cc1	60	.	.	.
CN(C)c1cc(Nc2ccc(O)cc2)c([N+](=O)[O-])c2nonc12	-	.	.	-
CCc1ccccc1S(=O)(=O)c1c(C)cc(C)nc1Cl	-	.	.	.
COCc1c(C(=O)OCc2nnc(-c3ccc([N+](=O)[O-])cc3)o2)oc2ccccc12	-	.	.	.
CCn1c(C)nc2cc(C(=O)OC)ccc21	-	-	-	.
C/C(=N\NC(=O)Cc1csc(N2CCOCC2)n1)c1ccccc1	-	-	-	-
Cc1cc(C(=O)CSc2nnc(N)s2)c(C)n1Cc1cccs1	69.5	-	91.1	-
NC1=CC(=O)C(=O)c2ccccc21	92	.	.	.
Cc1ccc(S(=O)(=O)N2CCN(C(=O)N3CCOCC3)C2C(C)C)cc1 (configuration not stated)	-	-	-	-
Cn1ncc2c(Nc3cccc([N+](=O)[O-])c3)ncnc21	-	.	.	.
CC[C@H](C)C1OC(=O)[C@@H](C)[C@@H](CC)NC(=O)[C@H](C)N(C)C(=O)C(C)(C)C(=O)C(C)NC(=O)[C@H](Cc2ccc(OC)cc2)N(C)C(=O)[C@H](C(C)C)N(C)C(=O)CNC(=O)[C@H](CC(C)C)N(C)C(=O)CNC1=O (some centres not stated)	54.7	.	.	.
COc1cccc2c1C(=O)c1c(O)c3c(c(O)c1C2=O)C[C@@](O)(C(=O)CO)C[C@@H]3O[C@H]1C[C@H](N)[C@@H](O)[C@H](C)O1	57.2	.	.	.
COc1ccc(N=CC2=C(O)c3ccccc3C2=O)cc1	88	-	92	-
O=[N+]([O-])c1cccnc1N/N=C/c1ccccc1O	51	-	-	-
O=C1C(C=NCc2cccnc2)=C(O)c2ccccc21	-	-	68	-
SMILES	TRAIL sens C8	FLuc stim CS	FLuc inh counter	PPC-1+TRAIL kill
O=C(N/N=C/c1ccccn1)c1ccc(N/N=C/c2ccccn2)cc1	-	-	72.3	-
Cc1ccc2oc(-c3cccc(NC(=O)Cn4cnc5c(=O)n(C)c(=O)n(C)c54)c3)nc2c1	.	-	-	-
CCOc1ccccc1N/C=C/C(=O)C(C)(C)C	-	-	-	-
COC(=O)Cc1ccc(NC(=O)c2ccc(C(C)(C)C)cc2)cc1	74	-	60	-
Cc1cc(C)n(-c2nnc(NC34CC5CC(CC(C5)C3)C4)nn2)n1	-	-	66.5	-
CN1CCCC(OC(=O)COc2ccccc2)C1 (configuration not stated)	-	-	-	-
CC(C)c1nnc(NC(=O)c2c(O)c3cccc4c3n(c2=O)CCC4)s1	59.5	-	-	-
CCn1nnc(NC(=O)COc2cc(C)ccc2C(C)C)n1	-	-	-	-
O=C(NNc1ccccn1)c1ccccc1CC[N+](=O)[O-]	-	-	-	-
N/C(Cc1ccc(Cl)cc1)=N\OC(=O)c1ccc2ccccc2c1	95.0	-	-	-
Cc1cccc(NC(=O)/C=C/c2cccs2)n1	-	-	65	-
CC(C)(C)CC(=O)NCCc1csc(-c2ccccc2)n1	-	.	.	-
CC(C)C(=O)Nc1ccc2nn(-c3ccccc3)nc2c1	54	-	69	-
O=C(Oc1ccc2ccccc2c1Cl)N1CCCCCC1	53	-	-	-
Oc1ccc(Br)cc1C=Nc1ccc(Cl)cc1	-	-	-	-
CCN(CC)c1ccc(NC(=O)Nc2cccc(C(C)=O)c2)cc1	-	-	52	-
CCc1nn(CCCC(=O)NCc2cc(Br)ccc2OC)c(=O)c2cc3occc3n12	-	.	.	.
O=C1OC(c2ccccc2)=C/C1=C/c1cccs1	-	-	79	-
Cc1ccccc1NC(=O)Nc1nc(CN(C)C)cs1	-	.	.	.
COc1ccc(CCNS(=O)(=O)c2cc3c4c(c2)CCN4C(=O)CC3)cc1	-	.	.	.
Cc1ccc(-c2nc3cc(N)ccc3o2)cc1Br	-	.	.	.
C/C(=N/NC(=O)c1ccco1)c1cccc(NC(=O)c2ccc(C)o2)c1	-	-	-	-
O=C(Nc1nccs1)c1ccc(-c2ccc([N+](=O)[O-])cc2)o1	-	-	-	-
O=c1[nH]c(=S)[nH]c2c1C(c1ccc(Cl)c(Cl)c1)OC(CCc1ccccc1)C2 (configuration not stated)	59	.	.	.
Cc1cccc(C(=O)N/N=C/c2ccccn2)c1	-	-	50.6	-
SMILES	TRAIL sens C8	FLuc stim CS	FLuc inh counter	PPC-1+TRAIL kill
CCOc1ccc(CN(C)C(=O)[C@H](Cc2ccccc2)NC(=O)OCc2ccccc2)cc1OC	51	.	.	.
COC(=O)[C@H](Cc1ccccc1)NC(=O)CC[C@H]1O[C@@H](n2ccc(=O)[nH]c2=O)[C@H](O)[C@@H]1O	-	.	.	.
Cc1ncsc1C(=O)Nc1nc2c(s1)CCCC2	-	-	-	-
CC(C)=CCc1c2c(c3occ(-c4ccc(O)c(O)c4)c(=O)c3c1O)C=CC(C)(C)O2	-	.	.	.
Cc1ccc(-n2c(C3CC3c3ccc(Cl)cc3)n[nH]c2=S)cc1 (configuration not stated)	59	-	-	-
COc1cc(OC)c(C(=O)Nc2cccnc2)cc1OC	-	.	.	.
CC1(C)Oc2cc3oc(-c4cc(O)cc(O)c4)cc3cc2CC1O (configuration not stated)	80	.	.	.
CCOc1ccc(NC(=O)COc2ccccc2)c([N+](=O)[O-])c1	-	-	59	-
Cc1ccccc1C(=O)O/N=C(\N)Cc1cccs1	92	.	.	.
CCn1cnc2cc(NCc3cccs3)ccc21	-	-	-	-
CCOC(=O)c1ccc(NC(=O)/C=C/c2cccs2)cc1	-	-	-	-
Cc1cc(NC(=O)c2ccccc2)cc(NC(=O)c2ccccc2)c1C	-	.	.	.
O=C(/C=C/c1ccccc1)Nc1ccc2c(c1)OCCO2	74.7	-	94.0	.
COc1ccc(C(C(=O)NC2CCCCC2)N(C(=O)CCl)c2ccc(C)cc2)cc1 (configuration not stated)	95	-	-	72
COc1cccc(/C=N/NC(=O)Cn2cnc3c2c(=O)n(C)c(=O)n3C)c1OC	-	.	.	-
Cc1cc(C(=O)CSc2n[nH]c(-c3ccccc3F)n2)c(C)n1Cc1cccs1	-	-	-	-
COc1ccccc1C(C)NCC(=O)Nc1c(F)cccc1F (configuration not stated)	-	-	-	-
